Reference: ChEMBL document CHEMBL1129431, “Derivatives of (R)- and (S)-5-fluoro-8-hydroxy-2-(dipropylamino)tetralin: synthesis and interactions with 5-HT1A receptors” (J Med Chem, 1996)
“And” between values parts separate entries of the source, which are not always exact repeats. Identical values can stand only once.

Experiments:
[1] = target: T1, 5-hydroxytryptamine receptor 1A (Rattus norvegicus, UniProt P19327); assay: Binding affinity against rat hippocampal 5-hydroxytryptamine 1A (5-HT1A) receptor determined using [3H]8-OH-DPAT as radioligand; type: tissue-based, Hippocampus
T1 sequence (P19327 whole entry): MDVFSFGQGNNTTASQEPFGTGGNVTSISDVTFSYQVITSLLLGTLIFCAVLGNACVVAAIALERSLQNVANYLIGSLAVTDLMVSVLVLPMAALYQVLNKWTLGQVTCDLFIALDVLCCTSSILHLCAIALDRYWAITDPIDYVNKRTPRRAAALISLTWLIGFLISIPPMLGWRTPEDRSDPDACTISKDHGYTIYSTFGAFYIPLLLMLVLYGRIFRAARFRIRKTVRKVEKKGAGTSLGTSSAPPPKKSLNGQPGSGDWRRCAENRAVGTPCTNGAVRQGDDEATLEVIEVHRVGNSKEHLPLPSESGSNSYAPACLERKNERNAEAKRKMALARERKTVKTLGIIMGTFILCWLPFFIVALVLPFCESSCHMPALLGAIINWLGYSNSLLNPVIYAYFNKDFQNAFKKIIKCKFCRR

[2] = target: T2, 5-hydroxytryptamine receptor 1A (Rattus norvegicus) (UniProt P19327); assay: Effect on 5-hydroxytryptamine 1A receptor mediated inhibition of VIP-stimulated cAMP production at dose of 50 uM; type: functional; settings: values are per cent of control
T2 sequence (whole entry): T1 sequence (P19327 whole entry)
Summary of the method: (§1)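 GH4ZD10 cells expressing rat 5-HT1A receptors, detached with EDTA-supplemented Ca/Mg-free EBSS and resuspended in Ham's F10 with 0.01% ascorbic acid and 0.1 mM IBMX. Preincubated 1 h at 37 °C, then 0.8-1.5×10^6 cells/mL incubated 20 min at 37 °C with VIP (39 nM final) plus compounds. Duplicate samples stopped by boiling. cAMP measured in triplicate by protein-binding assay. Results are given as % of the VIP-stimulated response.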

[3] = target: T2, 5-hydroxytryptamine receptor 1A (Rattus norvegicus); assay: Effect on 5-hydroxytryptamine 1A receptor mediated inhibition of VIP-stimulated cAMP production at dose of 0.05 uM; type: functional; settings: values are per cent of control; summary of the method: as §1
[4] = target: T2, 5-hydroxytryptamine receptor 1A (Rattus norvegicus); assay: Effect on 5-hydroxytryptamine 1A receptor mediated inhibition of VIP-stimulated cAMP production at dose of 0.1 uM + 1 uM 5-HT.; type: functional; settings: values are per cent of control
Summary of the method: (§2)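 GH4ZD10 cells expressing rat 5-HT1A receptors were detached with EBSS plus 1 mM EDTA and resuspended to ~1×10^7 cells/mL in Ham's F10 with 0.01% ascorbic acid and 0.1 mM IBMX. After 1 h preincubation at 37 °C they were diluted to 0.8-1.5×10^6 cells/mL, then incubated 20 min at 37 °C with VIP (39 nM final) plus compound, alone or with 5-HT, in duplicate. The reaction was stopped by boiling. cAMP was measured in triplicate by protein-binding assay and expressed as % of the VIP-stimulated response.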

[5] = target: T2, 5-hydroxytryptamine receptor 1A (Rattus norvegicus); assay: Effect on 5-hydroxytryptamine 1A receptor mediated inhibition of VIP-stimulated cAMP production at dose of 1 uM; type: functional; settings: values are per cent of control; summary of the method: as §2
[6] = target: T2, 5-hydroxytryptamine receptor 1A (Rattus norvegicus); assay: Effect against 5-hydroxytryptamine 1A receptor mediated inhibition of VIP-stimulated cAMP production at 0.1 uM dose; type: functional; settings: values are per cent of control; summary of the method: as §2
[7] = target: T2, 5-hydroxytryptamine receptor 1A (Rattus norvegicus); assay: Effect on 5-hydroxytryptamine 1A receptor mediated inhibition of VIP-stimulated cAMP production at dose of 10 uM; type: functional; settings: values are per cent of control; summary of the method: as §2
[8] = target: T2, 5-hydroxytryptamine receptor 1A (Rattus norvegicus); assay: Effect on 5-hydroxytryptamine 1A receptor mediated inhibition of VIP-stimulated cAMP production at dose of 1 uM+ 0.1 uM 5-HT.; type: functional; settings: values are per cent of control; summary of the method: as §1
[9] = target: T2, 5-hydroxytryptamine receptor 1A (Rattus norvegicus); assay: Effect on 5-hydroxytryptamine 1A receptor mediated inhibition of VIP-stimulated cAMP production at dose of 1 uM+ 10 uM 5-HT.; type: functional; settings: values are per cent of control; summary of the method: as §2
[10] = target: T2, 5-hydroxytryptamine receptor 1A (Rattus norvegicus); settings: 1 uM
[11] = target: T2, 5-hydroxytryptamine receptor 1A (Rattus norvegicus); assay: (§3) Effect on 5-hydroxytryptamine 1A receptor mediated inhibition of VIP-stimulated cAMP production at dose of 1 uM+ 50 uM 5-HT.; type: functional; settings: values are per cent of control; summary of the method: as §2
[12] = target: T2, 5-hydroxytryptamine receptor 1A (Rattus norvegicus); assay: Effect on 5-hydroxytryptamine 1A receptor mediated inhibition of VIP-stimulated cAMP production at dose of 0+ 1 uM 5-HT.; type: functional; settings: values are per cent of control; summary of the method: as §1
[13] = target: T2, 5-hydroxytryptamine receptor 1A (Rattus norvegicus); assay: Effect on 5-hydroxytryptamine 1A receptor mediated inhibition of VIP-stimulated cAMP production at dose of 0.1 uM + 10 uM 5-HT.; type: functional; settings: values are per cent of control; summary of the method: as §1
[14] = target: T2, 5-hydroxytryptamine receptor 1A (Rattus norvegicus); assay: Effect on 5-hydroxytryptamine 1A receptor mediated inhibition of VIP-stimulated cAMP production at dose of 0.1 uM + 0.1 uM 5-HT.; type: functional; settings: values are per cent of control; summary of the method: as §1
[15] = target: T2, 5-hydroxytryptamine receptor 1A (Rattus norvegicus); assay: Effect on 5-hydroxytryptamine 1A receptor mediated inhibition of VIP-stimulated cAMP production at dose of 1 uM+ 1 uM 5-HT.; type: functional; settings: values are per cent of control; summary of the method: as §1
[16] = target: T2, 5-hydroxytryptamine receptor 1A (Rattus norvegicus); assay: as §3; type: functional; settings: values are per cent of control; summary of the method: as §1; remark: listed apart in the source
[17] = target: T2, 5-hydroxytryptamine receptor 1A (Rattus norvegicus); assay: Effect on 5-hydroxytryptamine 1A receptor mediated inhibition of VIP-stimulated cAMP production at dose of 0.01 uM+ 1 uM 5-HT.; type: functional; settings: values are per cent of control; summary of the method: as §2
[18] = target: T2, 5-hydroxytryptamine receptor 1A (Rattus norvegicus); assay: Effect on 5-hydroxytryptamine 1A receptor-mediated inhibition of VIP-stimulated cAMP production at dose of 1 uM+ 10 uM 5-HT.; type: functional; settings: values are per cent of control; summary of the method: as §2

For `CCCN(CCC)[C@H]1CCc2c(F)ccc(-c3cccs3)c2C1` [listing 1 of 2 here], the Ki [1] was 32.7 nM.
In the case of `CCCN(CCC)[C@H]1CCc2cccc(S(=O)(=O)C(F)(F)F)c2C1`, the Ki [1] is reported as 9.5 nM.
For `CCCN(CCCCN1C(=O)CC2(CCCC2)CC1=O)[C@H]1CCc2c(F)ccc(OS(=O)(=O)C(F)(F)F)c2C1`, the Ki [1] was 177 nM, the response, % of control [2] was 65% and the response, % of control [3] was 98%. It also gave a response, % of control [4] of 68% and a response, % of control [5] of 90%.
`CCCN(CCC)[C@@H]1CCc2cccc(O)c2C1` was tested, and the response, % of control [6] was 53%, the response, % of control [4] was 43% and the response, % of control [7] was 47%. The response, % of control [5] was 45%.
For `CCCN(CCCCN1C(=O)CC2(CCCC2)CC1=O)[C@H]1CCc2c(F)ccc(-c3ccco3)c2C1`, the Ki [1] was 7.5 nM, the response, % of control [4] was 62% and the response, % of control [8] was 58% and 66%. For the same compound, the response, % of control [9] was 68%.
Compound `CCCN(CCC)[C@@H]1CCc2c(F)cccc2C1` [listing 1 of 3 here] has a Ki [1] of 136 nM.
Work on `CCCN(CCC)[C@H]1CCc2c(F)ccc(O)c2C1` yielded a Ki [1] of 24.8 nM, a response, % of control [6] of 94% and a response, % of control [4] of 57%. It also gave a response, % of control [7] of 100% and a response, % of control [10] of 100%.
`CCCN(CCC)[C@H]1CCc2c(F)cccc2C1` [listing 1 of 2 here] showed a response, % of control [2] of 86%, a response, % of control [11] of 73% and a response, % of control [6] of 85%. It also gave a response, % of control [4] of 61% and a response, % of control [5] of 86%.
In the case of `CCCN(CCCCN1C(=O)CC2(CCCC2)CC1=O)[C@@H]1CCc2c(F)ccc(O)c2C1`, the Ki [1] is reported as under 0.3 nM, the response, % of control [2] is reported as 68% and the response, % of control [3] is reported as 72%. The response, % of control [4] was 68% and the response, % of control [5] was 66%.
Work on `CCCN(CCCCN1C(=O)CC2(CCCC2)CC1=O)[C@@H]1CCc2c(F)ccc(-c3ccco3)c2C1` yielded a Ki [1] of 1.1 nM, a response, % of control [12] of 62% and a response, % of control [13] of 54%. For the same compound, the response, % of control [14] was 57%, the response, % of control [5] was 60% and the response, % of control [15] was 60%.
With `CCCN(CCC)[C@@H]1CCc2c(F)ccc(OS(=O)(=O)C(F)(F)F)c2C1` the Ki [1] was 18.5 nM.
Work on `CCCN(CCC)[C@@H]1CCc2c(F)cccc2C1` [listing 2 of 3 here] yielded a Ki [1] of 136 nM.
Compound `CCCN(CCCCN1C(=O)CC2(CCCC2)CC1=O)[C@@H]1CCc2c(F)ccc(OS(=O)(=O)C(F)(F)F)c2C1` has a Ki [1] of 0.9 nM, a response, % of control [3] of 98% and a response, % of control [4] of 68%. The response, % of control [5] was 73% and the response, % of control [16] was 51%.
Work on `CCCN(CCC)[C@@H]1CCc2c(F)ccc(O)c2C1` yielded a response, % of control [6] of 86%, a response, % of control [4] of 57% and a response, % of control [7] of 61%. The response, % of control [5] was 78%.
In the case of `CCCN(CCC)[C@@H]1CCc2c(F)ccc(-c3cccs3)c2C1`, the Ki [1] is reported as 35 nM.
With `CCCN(CCC)[C@@H]1CCc2c(F)cccc2C1` [listing 3 of 3 here] the response, % of control [2] was 78%, the response, % of control [17] was 60% and the response, % of control [6] was 93% and 98%. For the same compound, the response, % of control [7] was 81%, the response, % of control [5] was 85% and the response, % of control [18] was 58%.
`CCCN(CCC)[C@H]1CCc2c(F)ccc(OS(=O)(=O)C(F)(F)F)c2C1` gave a Ki [1] of 490 nM.
`CCCN(CCC)[C@H]1CCc2c(F)ccc(-c3cccs3)c2C1` [listing 2 of 2 here] was tested, and the Ki [1] was 32.7 nM.
Compound `CCCN(CCC)[C@H]1CCc2cccc(-c3cccs3)c2C1` has a Ki [1] of 5.5 nM.
`CCCN(CCC)[C@@H]1CCc2cccc(S(=O)(=O)C(F)(F)F)c2C1` showed a Ki [1] of 3.8 nM.
`CCCN(CCC)[C@H]1CCc2c(F)cccc2C1` [listing 2 of 2 here] was tested, and the Ki [1] was 250 nM.
Work on `O=C1CC2(CCCC2)CC(=O)N1CCCCN1CCN(c2ncccn2)CC1` yielded a response, % of control [6] of 84%, a response, % of control [4] of 43% and a response, % of control [7] of 73%. It also gave a response, % of control [5] of 75% and a response, % of control [9] of 64%.
